Bioassay records as filed in PubChem.
PolyA inh – blocks polyadenylation in yeast reporter cells; S. cerevisiae SKY197-pL101 polyadenylation reporter, beta-gal luminescence; efflux-impaired pdr1/pdr3 knockout yeast; score 100 = 6 SD above DMSO; activity score, % at 12 µM; actives 0.02% (n = 300,000); AID 1875;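 active means lowest replicate activity score at least 50, where 100 means six control SD above control mean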;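 further: yeast exposed to compound for 9 h at 30 °C; higher score means more reporter readthrough which indicates perturbed polyadenylation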
Calb FLC – affects C. albicans growth with fluconazole | actives 0.57% (n = 300,000) | growth inhibition, % (no concentration beside the values) | C. albicans CaCi-2 (fluconazole-resistant clinical isolate) + fluconazole, Alamar Blue growth, 48 h | AID 1979;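 active means growth inhibition above about 58% in most replicates, limit read from the data, passing the limit was not always enough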;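 further: all wells also contain fluconazole at 8 µg/ml as a sub-toxic cotreatment; 0% = median of DMSO wells and 100% = median of geldanamycin control wells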
Beta cell apopt – beta cell apoptosis inhibition; INS-1E cytokine-induced death, ATP luminescence, 48 h; percent of positive-control rescue, neutral wells zero; protection from apoptosis, % (no concentration beside the values); actives 0.8% (n = 300,000); AID 435005;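 active means Every replicate reaches about 75%, or at least half do and their mean reaches it too, limit read from the data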;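 further: 0% = cytokine-treated negative control wells and 100% = positive control rescue; higher means more ATP so stronger rescue from cytokine killing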
HIF act – HIF pathway transcriptional activation | U2OS HRE-luciferase reporter, luminescence; normalized: DMSO 0%, desferrioxamine 100% | activation, % at 7.5 µM (by protocol) | actives 0.32% (n = 300,000);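 active means mean activation of at least 10% of the iron chelator positive control signal, with at least half of replicates also reaching 10%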
T cruzi inh – blocks replication of Trypanosoma cruzi; inhibition, % (no concentration beside the values); actives 1.4% (n = 300,000); T. cruzi beta-gal in NIH3T3, luminescence, 90 h;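 active means mean inhibition across valid replicates above about 55%, limit read from the data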;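 further: signal also drops with host cell toxicity which is not excluded here; 0% = plate median of DMSO wells and 100% = zero luminescence signal; higher percent means less beta-gal luminescence so fewer parasites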
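Test system: β-gal T. cruzi (Tulahuen C4) inside NIH/3T3 cells / Quantity: 5,000 cells/well / Measured by: luminescence from GalScreen with 0.05% NP40, read after 60 min / Medium: DMEM plus 2% FBS / Measure: parasite load inhibition, % / Reagent: Tulahuen C4 trypomastigotes, 5000/well / Schedule: co-culture of at least 90 h after 3 h attachment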
CSC inhib – cancer stem cell inhibition; cancer stem cell-like cells viability, luminescence; actives 1.1% (n = 300,000); inhibition, % at 7.5 µM; AID 2717; in the data active means inhibition above about 75%; tested in HMLE shEcad cells
Numbers without * were called inactive. A selection: hits, their analogues and other compounds. The true share with any hit is near 3.1%.

How did Cn1cc(/C=C/c2cc[n+](C)cc2)c2cc(F)ccc21 do in these assays?
PolyA inh: -15; Calb FLC: inconclusive; Beta cell apopt: 69; HIF act: 1; T cruzi inh: 48; CSC inhib: -8

Results for O=S(=O)(c1ccc(N2CCC(c3ccc(Cl)cc3)=N2)cc1)N(CCO)CCO ?
PolyA inh: 7; Calb FLC: 36; Beta cell apopt: -4; HIF act: 0; T cruzi inh: 8; CSC inhib: 29

Results for CCOc1ccc(OCc2cccc(C(=O)Nc3ccc(CN4CCCCC4)cc3)c2)cc1 ?
PolyA inh: 14; Calb FLC: -1; Beta cell apopt: 19; HIF act: -3; T cruzi inh: 26; CSC inhib: 79*

What do the screens show for `CCc1ccc(S(=O)(=O)N2CCN(C(=O)c3cccnc3)CC2)cc1`?
PolyA inh: 23; Calb FLC: -5; HIF act: 0; T cruzi inh: -10

What do the screens show for `[O-][n+]1onc2c1CCc1c-2nn(-c2ccccc2Cl)[n+]1[O-]`?
PolyA inh: -7; Calb FLC: -10; Beta cell apopt: 96*; HIF act: 0; T cruzi inh: -35; CSC inhib: 0

Results for O=C(NN=Cc1c(O)ccc2ccccc12)c1ccc2c(c1)OCO2 ?
Beta cell apopt: -6; CSC inhib: 10

How did CN1CCN(S(=O)(=O)c2ccc(NC(=O)Nc3cccc(Cl)c3)cc2)CC1 do in these assays?
PolyA inh: -10; Calb FLC: -3; Beta cell apopt: -2; HIF act: 0; T cruzi inh: -11

Results for C=C(C)C1Cc2c(C)nn(-c3cccc4ccccc34)c2C1 (stereo unspecified) ?
PolyA inh: 6; Calb FLC: -22; Beta cell apopt: 66; HIF act: 0; T cruzi inh: 20; CSC inhib: 96*

How did CC(=O)Nc1cccc(NC(=O)C2CCCN2C(=O)Nc2ccc(Cl)cc2)c1 (stereo unspecified) do in these assays?
PolyA inh: 13; Calb FLC: 114*; Beta cell apopt: -4; HIF act: 0; T cruzi inh: 4; CSC inhib: -14

Results for CCn1c(-c2ccc(N(C)C)cc2)nc2ccccc21 ?
PolyA inh: -29; Calb FLC: -12; Beta cell apopt: 113*; HIF act: 2; T cruzi inh: 58*; CSC inhib: 6

Results for COCCN(Cc1ccccc1)C(=S)Nc1ccc(OC(F)F)cc1 ?
PolyA inh: -3; Calb FLC: 12; Beta cell apopt: -3; HIF act: 0; T cruzi inh: -8; CSC inhib: -4

What do the screens show for `COc1cc(C(=O)NNC(=S)NC(=O)c2ccccc2C)cc(OC)c1OC`?
PolyA inh: -3; Calb FLC: -12; Beta cell apopt: 12; HIF act: 0; T cruzi inh: -5; CSC inhib: 13

Results for COC(=O)c1ccc(NC(=O)CSc2nc3ccccc3c(=O)[nH]2)cc1 ?
PolyA inh: 9; Calb FLC: 14; Beta cell apopt: -3; HIF act: 0; T cruzi inh: -11; CSC inhib: 0

Results for CCOC(=O)N=Nc1c2ccccc2c2nc3no[nH]c3nc12 ?
PolyA inh: -110; Calb FLC: 112*; HIF act: -3; T cruzi inh: 53

Results for O=C(Nc1nc(-c2ccccc2)cs1)c1ccc(N2CCOCC2)c([N+](=O)[O-])c1 ?
PolyA inh: 3; Calb FLC: 13; Beta cell apopt: 5; HIF act: 0; T cruzi inh: 55*; CSC inhib: 45

How did Cc1ccc(-c2cc(C(F)F)n3ncc(C(=O)N4CCc5ccccc5C4)c3n2)cc1 do in these assays?
PolyA inh: -21; Calb FLC: 45; Beta cell apopt: 3; HIF act: 0; T cruzi inh: 58*; CSC inhib: 42

How did COc1ccc2sc(N(CCCN(C)C)C(=O)c3ccc(S(=O)(=O)N4CCc5ccccc5C4)cc3)nc2c1 do in these assays?
PolyA inh: 8; Calb FLC: -11; HIF act: -3; T cruzi inh: 57*; CSC inhib: 91*

Results for CN(C)S(=O)(=O)n1cc(/C=C(\NC(=O)c2ccccc2Cl)C(=O)N2CCCC2)c2ccccc21 ?
PolyA inh: 16; Calb FLC: inconclusive; Beta cell apopt: -1; HIF act: -1; T cruzi inh: -10; CSC inhib: -20

What do the screens show for `CC(C)CNS(=O)(=O)c1ccc(CCC(=O)NCCc2ccccc2)cc1`?
PolyA inh: 17; Calb FLC: -6; HIF act: 0; T cruzi inh: 9; CSC inhib: 9

What do the screens show for `Cc1ccc(C)c(NC(=O)CCC(=O)N2CCOc3ccccc32)c1`?
PolyA inh: -12; Calb FLC: -13; Beta cell apopt: 5; HIF act: 0; T cruzi inh: -9; CSC inhib: -14

What do the screens show for `Cc1cc(C)c(/C=N/NC(=O)c2nnn(-c3nonc3N)c2CN2CCC(C)CC2)c(C)c1`?
PolyA inh: 13; Calb FLC: 1; Beta cell apopt: 18; HIF act: 0; T cruzi inh: 36; CSC inhib: -7

How did C=C(C)COc1ccc(-c2n[nH]c(C)c2Oc2ccccc2OC)c(O)c1 do in these assays?
PolyA inh: -1; Calb FLC: 8; Beta cell apopt: 7; HIF act: 0; T cruzi inh: 6; CSC inhib: -7

Results for COc1cc(/C=C/C(=O)O)cc(S(=O)(=O)N(CC(C)C)CC(C)C)c1OC ?
PolyA inh: -7; Calb FLC: 1; Beta cell apopt: 0; HIF act: 0; T cruzi inh: 16; CSC inhib: 7

How did O=[N+]([O-])c1ccc(O)c(/C=N/Nc2nc3ccccc3[nH]2)c1 do in these assays?
PolyA inh: -14; Calb FLC: 32; Beta cell apopt: 99*; HIF act: -2; T cruzi inh: 32; CSC inhib: 102*

Results for CCc1ccc(N(CC(=O)Nc2nc3ccc(C)cc3s2)S(=O)(=O)c2c(C)noc2C)cc1 ?
PolyA inh: 15; Calb FLC: 4; T cruzi inh: 41; CSC inhib: 106*

How did COc1cccc(Nc2nc(-c3ccccc3)nc3ccccc23)c1 do in these assays?
PolyA inh: -15; Calb FLC: 13; Beta cell apopt: 8; HIF act: 1; T cruzi inh: 12; CSC inhib: 92*

What do the screens show for `O=C(Nc1ccc(OC(F)F)c(Cl)c1)C(c1ccccc1)c1ccccc1`?
PolyA inh: 3; Calb FLC: -12; Beta cell apopt: 95*; HIF act: 0; T cruzi inh: 60*; CSC inhib: 40

What do the screens show for `O=C(NCc1cccnc1)/C(=C/c1ccc(-c2ccc(Cl)cc2)o1)S(=O)(=O)c1ccccc1`?
PolyA inh: -8; Calb FLC: 19; Beta cell apopt: 104*; HIF act: -1; T cruzi inh: 49; CSC inhib: 110*

What do the screens show for `CCCCN(CC)c1nc(-c2ccncc2)nc2ccccc12`?
PolyA inh: -3; Calb FLC: -12; Beta cell apopt: -7; HIF act: 1; T cruzi inh: 54; CSC inhib: 30

How did Cc1cccc(C)c1N=Nc1c(C)cc(O)cc1C do in these assays?
PolyA inh: 8; Calb FLC: -1; Beta cell apopt: 7; HIF act: 0; T cruzi inh: -10; CSC inhib: 99*
